Measurements taken from the array DNA melting data of Ke et al. (doi:10.1101/2024.01.08.574731).

Legend:
[1] = melting temperature; fluorescence melt of hairpins on a sequencing array, two-state fit, raised by 9.35 °C to match UV melts; conditions: sodium 0.088 M
In short: (§1)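 With Cy3 and quencher oligos annealed, library hairpins on a sequenced MiSeq flow cell were imaged for Cy3 fluorescence in 50 mM Na-HEPES pH 8.0, 25 mM NaCl, in 2.5 °C steps up to 60 °C. Melting temperature and folding enthalpy were derived from bootstrapped two-state fits of signals normalised to pre-quench Cy3 and to control constructs. Four replicates were combined by inverse variance, with fitted temperatures raised by 9.35 °C to match UV melts.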

[2] = folding enthalpy; higher = less favourable; fluorescence melt of hairpins on a sequencing array, two-state fit; conditions: sodium 0.088 M
In short: as §1

Sequence | Tm [1] [°C] | folding enthalpy [2] [kcal/mol]
GATCGTCTGTACGATC ((((((....)))))) | 55.7 | -38.3
GATCGTCTTTACGATC ((((((....)))))) | 55.2 | -34.3
GATCGTGAATACGATC ((((((....)))))) | 61.7 | -35
GATCGTGATACGATC ((((((...)))))) | 57.2 | -35.9
GATCGTGCATACGATC ((((((....)))))) | 60.5 | -37.7
GATCGTGCCACGATC ((((((...)))))) | 57.8 | -35.8
GATCGTGCCTACGATC ((((((....)))))) | 57.4 | -34.3
GATCGTGCGGACGATC ((((((....)))))) | 54.4 | -38.6
GATCGTGGAAACACAATC (((.(((....))).))) | 34.3 | -17.6
GATCGTGGAAACACGACC (.(((((....))))).) | 41.7 | -13.3
GATCGTGGAAACACGGTC ((.((((....)))).)) | 52.7 | -29.1
GATCGTGGAAACGCGATC (((((.(....).))))) | 55.6 | -39.9
GATCGTGGCAACGATC ((((((....)))))) | 67.6 | -32.8
GATCGTGGGACGATC ((((((...)))))) | 53.8 | -30
GATCGTGGTAACGATC ((((((....)))))) | 66.1 | -39.2
GATCGTGGTGACGATC ((((((....)))))) | 57.6 | -39.1
GATCGTGTAAACGATC ((((((....)))))) | 66.5 | -42.2
GATCGTGTACACGATC ((((((....)))))) | 63.6 | -51.3
GATCGTGTCAACGATC ((((((....)))))) | 67.6 | -39
GATCGTTCCAACGATC ((((((....)))))) | 58.6 | -39.5

Sequence | Tm [1] [°C] | folding enthalpy [2] [kcal/mol]
GATCGTTCGCACGATC ((((((....)))))) | 54.2 | -38
GATCGTTGAAACGATC ((((((....)))))) | 54.8 | -39.2
GATCGTTGACACGATC ((((((....)))))) | 52.6 | -38.3
GATCGTTGGCACGATC ((((((....)))))) | 52.5 | -32.1
GATCGTTTGAACGATC ((((((....)))))) | 54.2 | -29.1
GATCTAAAAATAGATC ((((((....)))))) | 28.2 | -10.6
GATCTAAACTTAGATC ((((((....)))))) | 42.2 | -37
GATCTAAAGGTAGATC ((((((....)))))) | 33.9 | -18.5
GATCTAAAGTAGATC ((((((...)))))) | 37.1 | -22.2
GATCTAAATTAGATC ((((((...)))))) | 37.8 | -21.3
GATCTAACCGTAGATC ((((((....)))))) | 38 | -25.1
GATCTAACTCTAGATC ((((((....)))))) | 39.6 | -21.1
GATCTAACTGTAGATC ((((((....)))))) | 39.1 | -24.2
GATCTAAGCCTAGATC ((((((....)))))) | 39.1 | -31.9
GATCTAAGGATAGATC ((((((....)))))) | 34 | -21.9
GATCTAAGGTAGATC ((((((...)))))) | 37.6 | -20.8
GATCTAAGTGTAGATC ((((((....)))))) | 39.3 | -28.5
GATCTAATCTTAGATC ((((((....)))))) | 43.6 | -35.3
GATCTAATGTAGATC ((((((...)))))) | 36.6 | -25.5
